Results taken from ChEMBL document CHEMBL1126317, “2-(aminoalkyl)-5-nitropyrazolo[3,4,5-kl]acridines, a new class of anticancer agents” (1992).

Key:
Type in all cases: functional
Mus musculus [1] = assay: In vivo antitumor activity of the compound(ip, 3.12 mg/kg for 5 days) against CD2F1 mice implanted intraperitoneally with P388 leukemia cells; Day 30 survivors=4/6; conditions: route intraperitoneal
Mus musculus [2] = assay: In vivo antitumor activity of the compound(ip, 3.12 mg/kg for 5 days) against CD2F1 mice implanted intraperitoneally with P388 leukemia cells.; conditions: route intraperitoneal
L1210 = assay: In vitro antitumor activity against L1210 leukemia cell line.; conditions: Mus musculus, read-out: ID50 (the source's name)
HCT-8 = assay: In vitro antitumor activity against HCT-8 colon cancer cell line.; conditions: Homo sapiens, read-out: ID50 (the source's name)
[3] = Ratio of the ID50's showing antitumor activity against HCT-8 and L1210 leukemia cell lines.
Summary of the method: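 Ratio taken as ID50 in HCT-8 cells divided by ID50 in L1210 cells, both ID50s expressed as molar concentrations.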

Mus musculus [4] = assay: In vivo antitumor activity of the compound(ip, 3.12 mg/kg for 5 days) against CD2F1 mice implanted intraperitoneally with P388 leukemia cells; Day 30 survivors=1/6; conditions: route intraperitoneal
Mus musculus [5] = assay: In vivo antitumor activity of the compound(ip, 3 mg/kg for 5 days) against CD2F1 mice implanted intraperitoneally with P388 leukemia cells.; conditions: route intraperitoneal
Mus musculus [6] = assay: In vivo antitumor activity of the compound(ip, 12.5 mg/kg for 5 days) against CD2F1 mice implanted intraperitoneally with P388 leukemia cells; Day 30 survivors=2/6; conditions: route intraperitoneal
Mus musculus [7] = assay: In vivo antitumor activity of the compound(ip, 12.5 mg/kg for 5 days) against CD2F1 mice implanted intraperitoneally with P388 leukemia cells.; conditions: route intraperitoneal
Mus musculus [8] = assay: In vivo antitumor activity of the compound(ip, 6.25 mg/kg for 5 days) against CD2F1 mice implanted intraperitoneally with P388 leukemia cells; Day 30 survivors=5/6; conditions: route intraperitoneal
Mus musculus [9] = assay: In vivo antitumor activity of the compound(ip, 6.25 mg/kg for 5 days) against CD2F1 mice implanted intraperitoneally with P388 leukemia cells.; conditions: route intraperitoneal
Mus musculus [10] = assay: In vivo antitumor activity of the compound(ip, 12.5 mg/kg for 5 days) against CD2F1 mice implanted intraperitoneally with P388 leukemia cells; Day 30 survivors=3/6; conditions: route intraperitoneal
Mus musculus [11] = assay: In vivo antitumor activity of the compound(ip, 6.25 mg/kg for 5 days) against CD2F1 mice implanted intraperitoneally with P388 leukemia cells; Day 30 survivors=6/6; conditions: route intraperitoneal

Row | Structure (SMILES) | IC50 (L1210) | IC50 (HCT-8) | Ratio [3] | further results
1 | CCN(CC)CCN1Nc2c3cc(OC(C)=O)ccc3nc3c([N+](=O)[O-])ccc1c23.CS(=O)(=O)O | 3.8 nM | 5.3 nM | 1.4 | Activity (Mus musculus [1]): 4; T/C (Mus musculus [2]): 283%
2 | CC(=O)Oc1ccc2c(c1)-c1nn(CCN3CCCC3)c3ccc([N+](=O)[O-])c(c13)N2.CS(=O)(=O)O | 2.2 nM |  |  | Activity (Mus musculus [4]): 1; T/C (Mus musculus [2]): 236%
3 | CCN(CC)CCN1Nc2c3cc(O)ccc3nc3c([N+](=O)[O-])ccc1c23.CS(=O)(=O)O | 2 nM | 13 nM | 6.5 | T/C (Mus musculus [5]): 180%
4 | CCN(CC)CCN1Nc2c3cc(O[Si](C)(C)C(C)(C)C)ccc3nc3c([N+](=O)[O-])ccc1c23.CS(=O)(=O)O | 1.7 nM |  |  | Activity (Mus musculus [6]): 2; T/C (Mus musculus [7]): 228%
5 | CCN(CC)CCN1Nc2c3cc(OC(=O)C(C)(C)C)ccc3nc3c([N+](=O)[O-])ccc1c23.CS(=O)(=O)O | 1 nM | 9.7 nM | 0.97 | Activity (Mus musculus [8]): 5; T/C (Mus musculus [9]): 283%
6 | CCN(CC)CCN1Nc2c3c(Cl)c(OC)ccc3nc3c([N+](=O)[O-])ccc1c23.CS(=O)(=O)O | 61 nM |  |  | Activity (Mus musculus [10]): 3; T/C (Mus musculus [7]): 230%
7 | CS(=O)(=O)O.O=[N+]([O-])c1ccc2c3c(c4cc(O)ccc4nc13)NN2CCNCCO | 4.8 nM |  |  | Activity (Mus musculus [11]): 6; T/C (Mus musculus [9]): 275%
